Results taken from ChEMBL document CHEMBL1146142, “Synthesis of miltirone analogues as inhibitors of Cdc25 phosphatases” (Bioorg Med Chem Lett, 2006).

What was measured:
[1] = molecular target: T1, Tyrosine-protein phosphatase non-receptor type 1 (Homo sapiens, UniProt P18031); test: Inhibitory activity against human PTP1B
T1 sequence (P18031 whole entry): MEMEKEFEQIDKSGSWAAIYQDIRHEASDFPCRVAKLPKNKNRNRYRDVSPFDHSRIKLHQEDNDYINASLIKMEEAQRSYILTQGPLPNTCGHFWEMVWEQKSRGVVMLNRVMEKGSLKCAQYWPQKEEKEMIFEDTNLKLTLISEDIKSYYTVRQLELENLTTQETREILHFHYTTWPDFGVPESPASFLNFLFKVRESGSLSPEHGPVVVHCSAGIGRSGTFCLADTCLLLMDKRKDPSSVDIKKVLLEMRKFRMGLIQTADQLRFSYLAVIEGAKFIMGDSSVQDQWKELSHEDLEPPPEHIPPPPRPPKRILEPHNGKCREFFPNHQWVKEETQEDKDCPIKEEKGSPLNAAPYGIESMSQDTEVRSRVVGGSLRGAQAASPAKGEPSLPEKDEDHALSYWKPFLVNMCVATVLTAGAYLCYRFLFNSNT
How it was run: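 GST–PTP1B (30–40 nM) in 50 mM MOPs pH 6.5 with 2 mM DTT, 1 mM EDTA and 2% DMSO. Substrate was 2 mM pNPP.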

HCT-116 = test: Cytotoxicity against HCT116 cell line; type: functional, cell-based; conditions: Homo sapiens
How it was run: (§1)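 Tumor cells trypsinized and seeded at 3000 cells/well; after attachment, exposed to a range of compound concentrations for 72 h. MTT (5 mg/mL) was added and incubated 3 h, then medium was removed and formazan dissolved in DMSO. Absorbance read at 550 nm with […] reference.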

A549 = test: Cytotoxicity against A549 cell line; type: functional, cell-based; conditions: Homo sapiens; how it was run: as §1
[2] = molecular target: T2, M-phase inducer phosphatase 2 (Homo sapiens, UniProt P30305); test: Inhibitory activity against human Cdc25B phosphatase
T2 sequence (P30305 whole entry): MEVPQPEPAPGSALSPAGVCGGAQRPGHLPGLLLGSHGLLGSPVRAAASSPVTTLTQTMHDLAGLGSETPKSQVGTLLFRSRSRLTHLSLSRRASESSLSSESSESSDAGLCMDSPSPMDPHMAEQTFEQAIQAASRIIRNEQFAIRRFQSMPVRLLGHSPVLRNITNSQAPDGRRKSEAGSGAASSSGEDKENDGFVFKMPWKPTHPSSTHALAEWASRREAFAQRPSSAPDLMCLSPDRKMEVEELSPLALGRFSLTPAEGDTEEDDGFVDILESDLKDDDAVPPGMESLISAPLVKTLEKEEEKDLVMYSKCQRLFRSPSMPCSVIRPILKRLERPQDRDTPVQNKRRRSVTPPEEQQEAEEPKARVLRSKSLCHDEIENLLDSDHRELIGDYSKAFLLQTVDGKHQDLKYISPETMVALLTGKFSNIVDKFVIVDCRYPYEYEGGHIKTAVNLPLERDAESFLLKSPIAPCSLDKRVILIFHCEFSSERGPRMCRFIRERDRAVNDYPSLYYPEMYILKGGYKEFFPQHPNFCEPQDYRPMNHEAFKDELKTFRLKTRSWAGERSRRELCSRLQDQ

[3] = molecular target: T3, M-phase inducer phosphatase 1 (Homo sapiens, UniProt P30304); test: Inhibitory activity against human Cdc25A phosphatase
T3 sequence (P30304 whole entry): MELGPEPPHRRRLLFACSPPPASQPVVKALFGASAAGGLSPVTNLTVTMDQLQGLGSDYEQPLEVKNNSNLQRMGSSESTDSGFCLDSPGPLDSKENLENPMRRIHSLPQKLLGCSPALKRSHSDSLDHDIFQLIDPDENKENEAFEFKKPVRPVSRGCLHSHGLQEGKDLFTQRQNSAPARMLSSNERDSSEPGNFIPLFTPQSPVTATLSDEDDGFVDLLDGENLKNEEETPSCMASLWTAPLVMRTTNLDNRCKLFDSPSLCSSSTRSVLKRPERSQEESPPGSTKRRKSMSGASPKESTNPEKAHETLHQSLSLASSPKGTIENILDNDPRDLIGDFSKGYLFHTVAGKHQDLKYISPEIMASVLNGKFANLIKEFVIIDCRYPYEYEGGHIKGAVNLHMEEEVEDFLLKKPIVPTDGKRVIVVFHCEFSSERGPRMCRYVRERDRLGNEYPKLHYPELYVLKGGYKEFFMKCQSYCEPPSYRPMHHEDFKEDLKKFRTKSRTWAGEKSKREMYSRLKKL

SMILES	IC50 [1]	IC50 ([2]; read-out: IC50)	IC50 ([3]; read-out: IC50)	IC50 ([1]; read-out: IC50)	IC50 [2]	IC50 [3]	IC50 (HCT-116)	IC50 (A549)
COc1ccc(NC2=C(C(C)C)C(=O)C(=O)c3c2ccc2c3CCCC2(C)C)cc1	Not Active	4.09 µM	11.8 µM				5.51 µM	9.19 µM
CC(C)C1=C(Nc2ccccc2)c2ccccc2C(=O)C1=O	Not Active	8.71 µM	10.9 µM				8.22 µM	25 µM
CC(C)C1=C(Nc2ccc([N+](=O)[O-])cc2)c2ccc3c(c2C(=O)C1=O)CCCC3(C)C	Not Active				Not Active	Not Active	7.1 µM	5.34 µM
Cc1ccc(NC2=C(C(C)C)C(=O)C(=O)c3c2ccc2c3CCCC2(C)C)cc1	Not Active	7.54 µM	27.6 µM				24.9 µM	4.25 µM
CC(=O)Nc1ccc(SC2=C(C(C)C)C(=O)C(=O)c3ccccc32)cc1		13.8 µM	21.9 µM	7.63 µM			6.32 µM	7.36 µM
CC(C)C1=C(Sc2ccc(Br)cc2)c2ccc3c(c2C(=O)C1=O)CCCC3(C)C		3.78 µM	20.3 µM	7.19 µM			4.94 µM	5.07 µM
CC(C)C1=C(Sc2ccc(F)cc2)c2ccc3c(c2C(=O)C1=O)CCCC3(C)C		2.58 µM	22.1 µM	4.55 µM			5.71 µM	1.25 µM
CC(C)C1=C(Sc2ccc(F)cc2)c2ccccc2C(=O)C1=O		7.55 µM	12.8 µM	7.22 µM			20.8 µM	20.4 µM
CC(C)C1=Cc2ccccc2C(=O)C1=O	Not Active	24.1 µM	11.2 µM				4 µM	4.14 µM
CC(C)C1=Cc2ccc3c(c2C(=O)C1=O)CCCC3(C)C [MILTIRONE]	Not Active		> 70.8 µM		Not Active		12.4 µM	24.6 µM

Now from value to molecule, other results behind:

IC50 [1]	IC50 ([2]; read-out: IC50)	IC50 ([3]; read-out: IC50)	IC50 ([1]; read-out: IC50)	IC50 [2]	IC50 [3]	SMILES	IC50 (HCT-116)	IC50 (A549)
	3.63 µM	5.43 µM	7.57 µM			CC(C)C1=C(Sc2ccc(Br)cc2)c2ccccc2C(=O)C1=O	5.85 µM	5.93 µM
	5.33 µM	6.87 µM	19.1 µM			CC(C)C1=C(Nc2ccc([N+](=O)[O-])cc2)c2ccccc2C(=O)C1=O	2.39 µM	6.59 µM
	4.53 µM	7.06 µM	19.6 µM			Cc1ccc(NC2=C(C(C)C)C(=O)C(=O)c3ccccc32)cc1	6.16 µM	8.2 µM
	10.9 µM	5.86 µM	13.7 µM			CC(C)C1=C(Sc2ccccc2)c2ccccc2C(=O)C1=O	8.03 µM	7.59 µM
	5.07 µM	3.97 µM	10.4 µM			CC(C)C1=C(Sc2ccccc2)c2ccc3c(c2C(=O)C1=O)CCCC3(C)C	5.75 µM	26.6 µM
Not Active	4.63 µM	4.9 µM				COc1ccc(NC2=C(C(C)C)C(=O)C(=O)c3ccccc32)cc1	4.04 µM	87 µM
Not Active	3.23 µM	7.83 µM				CC(C)C1=C(c2ccccc2)c2ccccc2C(=O)C1=O	29.6 µM	24.7 µM
	4.85 µM	5.96 µM	9.05 µM			CC(=O)Nc1ccc(SC2=C(C(C)C)C(=O)C(=O)c3c2ccc2c3CCCC2(C)C)cc1	5.18 µM	15.4 µM
	3.16 µM	3.96 µM	4.11 µM			CC(C)C1=C(c2ccccc2)c2ccc3c(c2C(=O)C1=O)CCCC3(C)C	6.28 µM	6.24 µM
	3.99 µM	8.81 µM	27.2 µM			CC(C)C1=C(Nc2ccccc2)c2ccc3c(c2C(=O)C1=O)CCCC3(C)C	6.25 µM	19.1 µM
